In assay [1] the target is T1, Glutamate receptor ionotropic, kainate 1 (Homo sapiens, UniProt P39086). Put plainly: In vitro inhibitory activity against human ionotropic glutamate receptor ionotropic kainate 1 (GluR-5) expressed in HEK293 cells. Format: cell-based.
Assay [2] has as its system Mus musculus. The assay is described as follows: ATPA induced rigidity in mice was determined after 30 minutes of administration. The assay is classed as functional. In outline:
(§1)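 Female NMRI mice, 20-25 g. Test substance given intravenously, n = 8 per dose, 5 or 30 min before ATPA (30 mg/kg i.v.; 3 mg/mL in saline, pH 7). Rigidity scored every 5 min over 30 min after ATPA, as percent of rigid mice over time.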

Assay [3] addresses Glutamate receptor 1 (Rattus norvegicus) (UniProt P19490). Put plainly: In vitro inhibitory activity against Ionotropic glutamate receptor AMPA 1 of HEK293 cells in FLIPR assay.
The target in assay [4] is T1, Glutamate receptor ionotropic, kainate 1. The assay is described as follows: Binding inhibition of compound against Ionotropic glutamate receptor ionotropic kainate 1 (GluR5) using [3H]ATPA as radioligand. In outline: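 GluR5-expressing HEK293 cell membranes (washed in 50 mM Tris-HCl pH 7.1, prepared at 0-4 °C) incubated with 3 nM [3H]ATPA, 46-84 µg protein/assay, 60 min at 2 °C; test compounds at 3-30 µM. Nonspecific binding defined with 0.6 mM Glu; rapid filtration, liquid scintillation counting. At least three separate experiments.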

For assay [5], the system named is Mus musculus. Put plainly: ATPA induced rigidity in mice was determined after 5 minutes of administration. Format: functional. In outline:
as §1

The target of assay [6] is Glutamate receptor 3 (Rattus norvegicus) (UniProt P19492). The assay is described as follows: In vitro inhibitory activity against Ionotropic glutamate receptor AMPA 3 of HEK293 cells in FLIPR assay.
Glutamate receptor 3 (Rattus norvegicus), sequence (P19492 whole entry, looked up): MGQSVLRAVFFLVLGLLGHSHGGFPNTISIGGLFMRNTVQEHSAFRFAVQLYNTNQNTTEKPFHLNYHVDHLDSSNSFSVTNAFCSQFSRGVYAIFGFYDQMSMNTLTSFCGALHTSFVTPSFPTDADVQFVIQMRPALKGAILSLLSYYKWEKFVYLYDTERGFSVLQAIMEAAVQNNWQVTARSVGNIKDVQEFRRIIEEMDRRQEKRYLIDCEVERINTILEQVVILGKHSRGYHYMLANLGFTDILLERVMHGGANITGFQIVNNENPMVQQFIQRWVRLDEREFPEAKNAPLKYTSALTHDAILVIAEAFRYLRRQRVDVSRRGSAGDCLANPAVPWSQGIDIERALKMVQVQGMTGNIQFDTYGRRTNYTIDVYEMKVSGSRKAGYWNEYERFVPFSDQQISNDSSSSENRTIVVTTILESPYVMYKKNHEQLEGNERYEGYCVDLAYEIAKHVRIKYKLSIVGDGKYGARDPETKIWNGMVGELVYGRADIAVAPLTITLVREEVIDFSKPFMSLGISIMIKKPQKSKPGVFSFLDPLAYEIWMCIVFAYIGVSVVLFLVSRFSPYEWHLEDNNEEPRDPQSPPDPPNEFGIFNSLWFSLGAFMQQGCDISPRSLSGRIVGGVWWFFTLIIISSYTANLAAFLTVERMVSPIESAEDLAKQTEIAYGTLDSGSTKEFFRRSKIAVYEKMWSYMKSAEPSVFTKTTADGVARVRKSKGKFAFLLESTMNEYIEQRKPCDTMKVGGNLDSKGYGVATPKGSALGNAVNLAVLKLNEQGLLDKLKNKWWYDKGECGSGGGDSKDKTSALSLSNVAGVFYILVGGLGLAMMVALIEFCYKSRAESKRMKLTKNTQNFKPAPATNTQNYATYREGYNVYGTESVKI
The target of assay [7] is Glutamate receptor 4 (Rattus norvegicus) (UniProt P19493). The assay is described as follows: In vitro inhibitory activity against Ionotropic glutamate receptor AMPA 4 of HEK293 cells in FLIPR assay.
Glutamate receptor 4 (Rattus norvegicus), sequence (P19493 whole entry, looked up): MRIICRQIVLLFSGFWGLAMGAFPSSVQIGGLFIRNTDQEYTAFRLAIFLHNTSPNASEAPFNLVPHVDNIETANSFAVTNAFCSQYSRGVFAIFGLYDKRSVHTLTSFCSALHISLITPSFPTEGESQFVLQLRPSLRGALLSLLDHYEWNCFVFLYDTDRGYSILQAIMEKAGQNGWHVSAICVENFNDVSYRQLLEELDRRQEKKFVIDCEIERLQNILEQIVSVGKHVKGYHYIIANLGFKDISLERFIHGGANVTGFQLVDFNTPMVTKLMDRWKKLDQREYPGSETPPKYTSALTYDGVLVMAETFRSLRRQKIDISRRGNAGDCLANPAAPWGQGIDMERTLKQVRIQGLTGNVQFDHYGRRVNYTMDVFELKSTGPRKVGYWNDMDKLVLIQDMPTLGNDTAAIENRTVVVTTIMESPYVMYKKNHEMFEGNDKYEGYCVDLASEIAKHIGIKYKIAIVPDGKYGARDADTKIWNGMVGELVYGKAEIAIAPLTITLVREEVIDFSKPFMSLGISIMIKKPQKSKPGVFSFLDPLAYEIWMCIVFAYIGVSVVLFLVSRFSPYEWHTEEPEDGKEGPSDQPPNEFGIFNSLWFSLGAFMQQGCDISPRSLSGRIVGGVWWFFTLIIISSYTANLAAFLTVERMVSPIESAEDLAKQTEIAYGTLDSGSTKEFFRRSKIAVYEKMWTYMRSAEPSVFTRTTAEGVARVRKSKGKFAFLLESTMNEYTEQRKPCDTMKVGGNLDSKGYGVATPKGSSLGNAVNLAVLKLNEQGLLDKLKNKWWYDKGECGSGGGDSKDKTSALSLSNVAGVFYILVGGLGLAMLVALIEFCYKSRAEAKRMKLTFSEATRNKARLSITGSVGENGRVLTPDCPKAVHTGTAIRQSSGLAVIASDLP
Assay [8] has as its target Glutamate receptor ionotropic, kainate 2 (Homo sapiens, UniProt Q13002). Put plainly: In vitro inhibitory activity against Ionotropic glutamate receptor ionotropic kainate 2 (GluR-6) of HEK293 cells in FLIPR assay. Format: cell-based. Summed up:
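Human GluR6 stably expressed in HEK293, plated 24 h before assay. Cells loaded with 2 µM Fluo-4-AM for 60 min at room temperature, washed into Na+-free Ringer, pH 7.4. Compound preincubated 1.5 min, then 0.2 µM domoate added (final). Inhibition of the FLIPR Ca2+ fluorescence rise (ex 488, em 510-570 nm) was measured; IC50 from ≥3 experiments.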

The target of assay [9] is Glutamate receptor 2 (Rattus norvegicus) (UniProt P19491). Put plainly: In vitro inhibitory activity against Ionotropic glutamate receptor AMPA 2 of HEK293 cells in FLIPR assay.

T1 sequence (P39086 whole entry): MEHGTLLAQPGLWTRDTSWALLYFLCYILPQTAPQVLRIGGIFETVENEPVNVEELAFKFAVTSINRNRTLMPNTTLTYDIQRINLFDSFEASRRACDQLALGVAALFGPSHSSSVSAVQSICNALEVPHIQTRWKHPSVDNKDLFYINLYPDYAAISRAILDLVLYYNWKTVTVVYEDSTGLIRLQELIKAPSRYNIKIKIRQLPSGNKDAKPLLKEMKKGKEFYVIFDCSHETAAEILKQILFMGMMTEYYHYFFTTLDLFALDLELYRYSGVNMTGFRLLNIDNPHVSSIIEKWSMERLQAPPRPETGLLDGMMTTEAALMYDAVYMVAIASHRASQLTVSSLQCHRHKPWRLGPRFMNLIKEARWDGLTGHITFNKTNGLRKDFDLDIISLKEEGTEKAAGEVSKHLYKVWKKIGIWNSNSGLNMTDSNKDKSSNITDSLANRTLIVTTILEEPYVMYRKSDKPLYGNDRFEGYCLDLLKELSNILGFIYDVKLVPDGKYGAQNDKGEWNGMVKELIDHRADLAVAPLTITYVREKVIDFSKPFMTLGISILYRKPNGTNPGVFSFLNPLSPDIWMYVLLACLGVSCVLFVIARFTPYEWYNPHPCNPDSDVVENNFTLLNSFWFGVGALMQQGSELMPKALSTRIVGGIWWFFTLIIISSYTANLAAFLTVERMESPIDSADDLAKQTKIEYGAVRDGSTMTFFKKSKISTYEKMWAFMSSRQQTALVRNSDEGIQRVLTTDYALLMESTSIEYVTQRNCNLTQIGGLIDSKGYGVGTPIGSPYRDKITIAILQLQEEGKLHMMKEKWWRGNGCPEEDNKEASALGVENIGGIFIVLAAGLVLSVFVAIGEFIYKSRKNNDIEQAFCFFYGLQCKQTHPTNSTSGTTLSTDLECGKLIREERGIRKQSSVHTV
Glutamate receptor ionotropic, kainate 2, sequence (Q13002 whole entry): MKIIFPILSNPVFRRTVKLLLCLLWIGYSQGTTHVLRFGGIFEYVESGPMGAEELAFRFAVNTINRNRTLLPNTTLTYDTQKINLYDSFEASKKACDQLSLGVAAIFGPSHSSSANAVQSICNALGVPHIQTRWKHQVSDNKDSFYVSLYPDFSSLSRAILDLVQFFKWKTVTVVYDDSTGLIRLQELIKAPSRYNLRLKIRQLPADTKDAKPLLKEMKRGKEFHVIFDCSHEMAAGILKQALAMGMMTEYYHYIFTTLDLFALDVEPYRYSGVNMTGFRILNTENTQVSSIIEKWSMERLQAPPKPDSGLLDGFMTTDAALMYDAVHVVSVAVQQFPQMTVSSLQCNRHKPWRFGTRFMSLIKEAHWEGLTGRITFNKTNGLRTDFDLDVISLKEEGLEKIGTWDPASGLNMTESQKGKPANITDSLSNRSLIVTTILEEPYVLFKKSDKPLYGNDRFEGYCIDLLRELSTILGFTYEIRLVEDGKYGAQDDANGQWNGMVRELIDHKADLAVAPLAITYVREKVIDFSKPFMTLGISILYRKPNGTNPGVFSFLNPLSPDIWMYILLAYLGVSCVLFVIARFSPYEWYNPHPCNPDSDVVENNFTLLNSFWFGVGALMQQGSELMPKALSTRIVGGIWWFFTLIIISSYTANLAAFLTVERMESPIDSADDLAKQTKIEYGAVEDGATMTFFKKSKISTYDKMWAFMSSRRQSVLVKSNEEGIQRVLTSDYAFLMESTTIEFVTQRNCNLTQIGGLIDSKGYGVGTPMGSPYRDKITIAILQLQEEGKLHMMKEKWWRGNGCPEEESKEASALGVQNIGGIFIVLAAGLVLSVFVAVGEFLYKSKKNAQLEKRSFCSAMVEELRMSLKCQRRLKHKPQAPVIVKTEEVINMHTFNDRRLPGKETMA
Glutamate receptor 1 (Rattus norvegicus), sequence (P19490 whole entry, looked up): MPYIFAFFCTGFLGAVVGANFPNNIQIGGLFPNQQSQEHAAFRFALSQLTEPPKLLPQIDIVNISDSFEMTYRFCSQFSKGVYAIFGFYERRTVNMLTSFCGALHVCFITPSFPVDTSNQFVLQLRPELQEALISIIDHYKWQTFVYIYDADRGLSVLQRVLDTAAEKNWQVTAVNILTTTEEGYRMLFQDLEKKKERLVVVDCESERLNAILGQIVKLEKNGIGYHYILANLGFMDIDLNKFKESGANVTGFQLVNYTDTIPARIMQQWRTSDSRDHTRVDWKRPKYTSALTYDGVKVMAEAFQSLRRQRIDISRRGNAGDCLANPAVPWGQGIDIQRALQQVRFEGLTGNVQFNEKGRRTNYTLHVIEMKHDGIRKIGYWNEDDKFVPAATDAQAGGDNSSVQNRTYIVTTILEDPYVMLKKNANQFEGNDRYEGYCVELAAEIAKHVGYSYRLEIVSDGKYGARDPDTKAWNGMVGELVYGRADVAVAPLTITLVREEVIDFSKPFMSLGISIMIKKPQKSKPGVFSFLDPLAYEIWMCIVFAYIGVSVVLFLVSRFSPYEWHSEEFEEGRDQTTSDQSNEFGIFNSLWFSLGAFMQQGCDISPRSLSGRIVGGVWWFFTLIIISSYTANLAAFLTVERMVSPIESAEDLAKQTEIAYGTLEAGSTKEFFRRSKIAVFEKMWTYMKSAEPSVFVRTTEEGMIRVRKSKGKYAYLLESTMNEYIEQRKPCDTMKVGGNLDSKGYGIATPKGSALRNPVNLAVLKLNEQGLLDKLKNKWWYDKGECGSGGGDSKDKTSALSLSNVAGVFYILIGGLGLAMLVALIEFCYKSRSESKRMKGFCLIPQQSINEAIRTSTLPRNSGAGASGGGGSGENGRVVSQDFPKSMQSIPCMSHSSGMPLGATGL

Broadly, the IC50 is the concentration that inhibits the measured activity by half. Read a high IC50 as lower potency. `Cc1cccc(NC(=O)Nc2cccc(C(F)(F)F)c2)c1C(=O)O` showed an IC50 in [1] above 100 µM.

Turning to `O=C(Nc1ccccc1Cl)Nc1cc(Cl)ccc1C(=O)O`, in assay [1], half-maximal inhibition (IC50) was put at 4.7 µM. One may read the ED50 as the midpoint of the dose-response relation. A high value points to weaker potency. Consider `O=C(Nc1ccc2ccccc2c1)Nc1cc(Cl)ccc1C(=O)O`, for which the ED50 in assay [2] and in assay [5] was above 30 mg/kg each time. Moreover, the IC50 was above 100 µM in [3]; above 30 µM in [4]; 1.2 µM in assay [1]; above 100 µM in assay [6]; above 100 µM in assay [7]; 62 µM in assay [8]. As for `O=C(Nc1cc(Cl)ccc1C(=O)O)Nc1ccccc1C(F)(F)F`, in assay [1], half-maximal inhibition (IC50) required 4.5 µM. With `O=C(Nc1ccccc1Br)Nc1cc(Cl)ccc1C(=O)O`, in assay [1], inhibition was half-maximal at 4.5 µM (IC50).

As to `O=C(Nc1cccc(C(F)(F)F)c1)Nc1cc(Br)ccc1C(=O)O`, half-maximal inhibition in assay [1] (IC50) required 6.1 µM. Turning to `COc1cccc(NC(=O)Nc2cc(Cl)ccc2C(=O)O)c1`, the half-maximal inhibitory concentration (IC50) in [1] came to 3.7 µM. Compound `O=C(Nc1ccncc1)Nc1cc(Cl)ccc1C(=O)O` displayed an IC50 in [1] of 88 µM.

With `O=C(Nc1ccccc1)Nc1ccccc1C(=O)O`, the IC50 in [1] is above 100 µM.

`O=C(Nc1cccc(F)c1)Nc1cc(Cl)ccc1C(=O)O`: in [1], the IC50 came to 7.6 µM. On the same count and under the same terms, the figure for `O=C(Nc1cc(Cl)ccc1C(=O)O)Nc1cccc2ccccc12` is 9.4 µM; for `O=C(Nc1cccc(C(F)(F)F)c1)Nc1cc(Cl)ccc1C(=O)O` it is 5 µM.

`O=C(Nc1cc(NC(=O)c2ccccc2)c(C(=O)O)cc1C(=O)O)c1ccccc1` gave an IC50 in assay [1] of 1.6 µM. Compound `O=C(Nc1ccc(I)cc1)Nc1cc(Cl)ccc1C(=O)O` registered a concentration for half-maximal inhibition (IC50) in assay [1] of 4.7 µM. `O=C(Nc1cc2ccccc2[nH]1)Nc1cc(Cl)ccc1C(=O)O` showed an IC50 in assay [1] of 1.2 µM.

In assay [1], `Cc1ccc(NC(=O)Nc2cccc(C(F)(F)F)c2)c(C(=O)O)c1` yielded a half-maximal inhibitory concentration (IC50) above 100 µM. On the same count and under the same terms, the figure for `O=C(Nc1ccc2c(c1)OCO2)Nc1cc(Cl)ccc1C(=O)O` is 3.6 µM; for `O=C(Nc1cccc(C(F)(F)F)c1)Nc1cc(F)ccc1C(=O)O` it is 10 µM. As for `O=C(Nc1ccc(Br)cc1)Nc1cc(Cl)ccc1C(=O)O`, 2.2 µM corresponded to half-maximal inhibition in assay [1] (IC50). Take `O=C(Nc1cc(Cl)ccc1C(=O)O)NC1CCCCC1`: the IC50 in assay [1] is above 100 µM.

`O=C(Nc1cccc(I)c1)Nc1cc(Cl)ccc1C(=O)O` returned an IC50 in [1] of 2.2 µM.

For the compound `O=C(Nc1ccccc1I)Nc1cc(Cl)ccc1C(=O)O`, half-maximal inhibition in assay [1] (IC50) was put at 5 µM. Take `O=C(Nc1ccc(C(F)(F)F)cc1)Nc1cc(Cl)ccc1C(=O)O`: inhibition in [1] was half-maximal at 4.8 µM (IC50). Same read-out and setting: for `COc1ccc(NC(=O)Nc2cc(Cl)ccc2C(=O)O)cc1` the value was 10 µM.

Regarding `O=C(Nc1ccc(Cl)cc1)Nc1cc(Cl)ccc1C(=O)O`, in assay [1], the concentration for half-maximal inhibition (IC50) turned out to be 3.1 µM. On the same count and under the same terms, for `Cc1cccc(C(=O)O)c1NC(=O)Nc1cccc(C(F)(F)F)c1` the value was above 100 µM.

Consider `O=C(Nc1cccc(Br)c1)Nc1cc(Cl)ccc1C(=O)O`, for which the ED50 in [2] (Mus musculus, 0.5 h) came to 24 mg/kg; in assay [5] (Mus musculus, 5 min) it was 4 mg/kg. The IC50 was above 100 µM in assay [3]; above 30 µM in [4]; above 100 µM in assay [9]; 4.8 µM in [1]; above 100 µM in assay [6]; above 100 µM in assay [7]. This compound had an IC50 in assay [8] of 28 µM. In assay [1], `O=C(Nc1cc(Cl)ccc1C(=O)O)Nc1ccccc1-c1ccccc1` had an IC50 above 10 µM. Still for that read-out and setting: the figure for `O=C(Nc1ccccc1)Nc1cc(Cl)ccc1C(=O)O` is 10 µM. With `O=C(Nc1ccc2cc3ccccc3cc2c1)Nc1cc(Cl)ccc1C(=O)O`, the IC50 in [1] is above 30 µM.

The values are drawn from ChEMBL document CHEMBL1145950, “2-arylureidobenzoic acids: selective noncompetitive antagonists for the homomeric kainate receptor subtype GluR5” (J Med Chem, 2003).
